From PubChem BioAssay
Beta cell apopt = inhibitors of cytokine-induced beta cell apoptosis, primary screen, luminescence. protection from apoptosis, % (test concentration not listed). 0.8% of 300,000 active. INS-1E cytokine-induced death, ATP luminescence, 48 h; percent of positive-control rescue, neutral wells zero;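 active means Every replicate reaches about 75%, or at least half do and their mean reaches it too, limit read from the data; inconclusive means At least half of replicates reach the limit but their mean does not; inactive means Under half of replicates reach the limit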;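 further: higher means more ATP so stronger rescue from cytokine killing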
Mdm2-MdmX inh = inhibitors of human Mdm2-MdmX association, primary screen, cell-based, luminescence, split luciferase, SaOS-2, uHTS; Protein Mdm4 (Homo sapiens) + E3 ubiquitin-protein ligase Mdm2 (Homo sapiens), …; inhibition, % at 8 µM; SaOS-2 split-luciferase Mdm2/MdmX complementation; AID 485346, 2010; 3% of 330,000 active;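 active means inhibition of at least 50% at 8 µM in the primary screen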
CSC inhib = cancer stem cell viability inhibitors, primary screen, luminescence | inhibition, % at 7.5 µM | AID 2717, 2010 | cancer stem cell-like cells viability | 1.1% of 300,000 active; in the data active means inhibition above about 75%; inconclusive means no clear call, values can overlap the other calls; tested in HMLE shEcad cells
Calb FLC = C. albicans growth inhibition with fluconazole, primary screen, CaCi-2 strain, Alamar Blue fluorescence; C. albicans CaCi-2 (fluconazole-resistant clinical isolate) + fluconazole, 48 h; growth inhibition, % (concentration not given with the values); 0.57% of 300,000 active; AID 1979, 2009;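 active means growth inhibition above about 58% in most replicates, limit read from the data, passing the limit was not always enough; inconclusive means exactly half the replicates above a set limit; inactive means most replicates below a set limit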;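 further: all wells also contain fluconazole at 8 µg/ml as a sub-toxic cotreatment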
T cruzi inh = inhibitors of intracellular T. cruzi growth, primary screen, luminescence, NIH3T3 host cells; inhibition, % (no concentration beside the values); 1.4% of 300,000 active; T. cruzi beta-gal in NIH3T3, 90 h;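 active means mean inhibition across valid replicates above about 55%, limit read from the data; inconclusive means mean below that limit but half or more replicates reach it; inactive means mean below it, under half of replicates reach it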;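 further: signal also drops with host cell toxicity which is not excluded here; higher percent means less beta-gal luminescence so fewer parasites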
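Test system: β-gal T. cruzi (Tulahuen C4) inside NIH/3T3 cells / Quantity: 5,000 cells/well / Measured by: luminescence from GalScreen with 0.05% NP40, read after 60 min / Medium: DMEM plus 2% FBS / Measure: parasite load inhibition, % / Reagent: Tulahuen C4 trypomastigotes, 5000/well / Schedule: co-culture of at least 90 h after 3 h attachment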
SKKanGAS inh = S. pyogenes SKKanGAS growth inhibitors in kanamycin, primary screen, streptokinase expression inhibitor project, SKKanGAS strain, BacTiter-Glo luminescence | 6 h | inhibition, % at 7.5 µM | 1.3% of 300,000 active;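 active means mean replicate score, as percent of positive control median, at least 50; inconclusive means mean below 50 but one replicate at or above 50; inactive means mean and every replicate below 50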;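 further: strain carries kanamycin resistance gene driven by streptokinase promoter and grows in 40 µg/ml kanamycin; loss of luminescence reflects streptokinase promoter inhibition or plain growth inhibition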
A number is an active result; n = inactive; u = inconclusive; x = no result given. In the library only some 5.7% were active in any assay of this set; here they are far more common.

SMILES | Beta cell apopt | Mdm2-MdmX inh | CSC inhib | Calb FLC | T cruzi inh | SKKanGAS inh
COc1ccc(C(=O)/C=C/C(=O)N(CC(=O)NC2CCCCC2)Cc2ccccc2OC)c(O)c1 | x | x | x | n | 89 | n
Cc1ccc(C2C3=C(CC(C)(C)CC3=O)N=C3c4ccccc4C(=O)C32)cc1 (configuration not stated) | n | n | n | 85 | n | n
CCN(CC(=O)NCc1cccs1)C(=O)c1ccc(C)o1 | n | n | n | x | x | x
O=C(NC1CCCCC1)c1ccc(-n2cncn2)c([N+](=O)[O-])c1 | n | n | n | x | x | x
CC1=NN(c2ccccc2)C(=O)/C1=C\C=C1\N(C)c2ccccc2C1(C)C | n | n | 78.9 | n | n | n
O=C(CC1CC2CCC1C2)Nc1nc(-c2ccccn2)cs1 (configuration not stated) | n | n | n | 87 | 62 | 76
Cc1ccc(NC(=O)CSCC(=O)NNC(=O)c2ccoc2C)cc1 | x | n | n | n | n | n
CN(C)CCCN(Cc1ccccc1)C(=S)Nc1cccc(C(F)(F)F)c1 | n | n | n | n | n | n
COc1ccc(C(=O)CCN2CCN(c3ccccc3F)CC2)cc1 | n | n | u | n | 63 | n
CC/C(=N\NC(=O)c1ccc2c(c1)OCO2)c1ccccc1 | n | n | n | n | n | n
OCCNc1nc2ccccc2nc1NCCO | n | n | n | n | n | n
O=C(CNc1cccc(C(F)(F)F)c1)N/N=C/c1ccccc1C(=O)O | n | n | n | n | n | n
N#C/C(=C\c1ccc(N2CCOCC2)o1)C(=O)NC1CCCCC1 | n | n | n | n | n | n
CCCOc1ccc(-c2nc(SCc3ccccc3)[nH]c(=O)c2C#N)cc1OC | n | n | n | n | 56 | n
CCC(=O)NC(c1cccs1)c1cc([N+](=O)[O-])c2cccnc2c1O (configuration not stated) | n | n | 109 | 86 | n | n
CC(=O)/C=C/n1c(=S)oc2ccccc21 | 100 | x | n | u | n | n
Cc1ccc(S(=O)(=O)NCC(=O)OCC(=O)c2ccc(Cl)s2)cc1 | n | n | n | n | n | n
C/C(=N\Nc1ccc([N+](=O)[O-])cc1)c1ccc(O)cc1 | n | n | n | 113 | n | n
Cc1nnc(SCC2=C(C(=O)O)N3C(=O)C(NC(=O)Cn4cnnn4)C3SC2)s1 (configuration not stated) | x | n | n | n | n | 106
COc1ccc(-n2cc(-c3ccc(OC(F)F)cc3)[n+]3c2CCCCC3)cc1 | 103 | n | n | n | 59 | n
COc1ccc2c(c1)CCC1=C2NC(=S)NC1c1ccc(N(C)C)cc1 (configuration not stated) | n | n | x | n | 66 | n
C/C(=N\NC(=O)CCC(=O)O)c1c(-c2ccccc2)c2cc(Br)ccc2[nH]c1=O | n | n | n | n | n | n
COCCNC(=O)NC12CC3CC(CC(C3)C1)C2 | n | n | n | 95 | n | n
CCOC(=O)N1CCN(C(=O)CCC(=O)c2ccc(OCC)cc2)CC1 | x | n | n | n | n | n
Cc1ccc(NC(=O)CSc2nnc(N)s2)cc1S(=O)(=O)N1CCOCC1 | n | n | n | n | n | n
SMILES | Beta cell apopt | Mdm2-MdmX inh | CSC inhib | Calb FLC | T cruzi inh | SKKanGAS inh
CN(Cc1ccccc1)C(=O)COC(=O)c1cc(=O)c2ccccc2o1 | n | n | n | x | x | x
CCC(C(=O)NCCc1ccc(S(N)(=O)=O)cc1)c1ccccc1 (configuration not stated) | n | n | n | n | n | n
Clc1ccccc1OCCCCn1ccnc1 | n | n | n | n | 62.9 | 58.7
COc1ccc(CN(Cc2cccn2C)C(=O)c2cc3cc(OC)ccc3[nH]2)cc1 | n | n | n | n | n | n
Cc1cc(-c2cn3ccccc3n2)c(C)n1-c1ccccc1 | n | n | n | n | 62 | n
Cc1ccc(S(=O)(=O)/N=C2\C(=O)c3ccccc3C([O-])=C2n2cc[n+](CCC(C)C)c2)cc1 | 90 | n | n | n | n | n
Cc1ccc(-c2cc(C(F)F)n3ncc(C(=O)N4CCCCC4c4cccnc4)c3n2)cc1 (configuration not stated) | n | n | n | n | 63 | n
COc1cccc(NC(=O)CN(C)C(=O)c2ccccc2OCC(=O)Nc2cccc(C(F)(F)F)c2)c1 | n | n | n | n | n | n
O=C(NNC(=O)c1cccc2ccccc12)c1ccc(-c2ccccc2)cc1 | n | n | n | n | n | n
CC1CC(C)CN(c2ccc(C(=O)NCc3ccc4c(c3)OCO4)cc2[N+](=O)[O-])C1 (configuration not stated) | n | n | n | n | 65 | n
CN1CCN(c2nc(-c3ccc(Cl)s3)cs2)CC1 | n | n | n | n | n | n
Cc1ccccc1NC(=O)COC(=O)Cc1ccsc1 | n | n | n | n | n | n
CN1CCN(NC(=O)c2cc([N+](=O)[O-])cc([N+](=O)[O-])c2)CC1 | n | n | n | n | 70 | n
O=C(COC(=O)C1CCCCC1)Nc1ccccc1OC(F)F | n | n | n | n | n | n
CC(C)Oc1cccc(C(=O)NC(=S)Nc2ccccc2N2CCOCC2)c1 | n | n | 121.2 | n | n | n
C=CCn1c(SCC(=O)N(CC)C2CCS(=O)(=O)C2)nc2cc(C(=O)O)ccc2c1=O (configuration not stated) | n | n | n | x | x | x
COc1ccc(-c2cc3nc4ccccc4n3c(N)c2C#N)cc1 | n | n | n | n | n | 74
CCS(=O)CC(=O)Nc1c(-c2ccccc2)oc2ccccc2c1=O (configuration not stated) | n | n | n | n | n | n
COc1cc(NC(=O)COC(=O)/C=C/c2c(C)nn(-c3ccc(F)cc3)c2Cl)cc(OC)c1 | n | n | n | n | 60 | n
O=C1CN(c2nc(-c3cccnc3)nc3scc(-c4ccccc4)c23)CCN1 | n | n | n | n | 62.8 | n
COc1ccc(C2c3[nH]c4ccccc4c3CCN2Cc2cccn2-c2ncccn2)cc1C (configuration not stated) | n | n | n | n | 79 | n
CCN(CC)CCCN(C(=O)c1ccccc1C)c1nc(-c2ccc(OC)cc2)cs1 | n | n | n | n | n | n
CC(=O)Nc1ccccc1OCC(=O)c1cc(C)n(Cc2cccs2)c1C | 111 | n | n | n | n | n
Cc1nc(-c2ccncc2)nc(NCCNc2ncccc2C(F)(F)F)c1Cl | x | n | n | n | 76.7 | n
CCn1c(SCC(=O)c2ccccc2)nc2sc3c(c2c1=O)CCN(C)C3 | n | n | n | n | 64 | n
O=C(NN1CC(=O)N(c2cc(Cl)cc(Cl)c2)CC1=O)c1cccs1 | n | n | n | n | n | n
CCNc1nc(SCCOc2ccc(Br)cc2)nc(N(C)C)n1 | n | n | n | n | n | n
